tim10-1 inh: inhibits growth of tim10-1 mutant yeast | S. cerevisiae tim10-1 ts strain growth, BacTiter-Glo, 24 h | inhibition, % at 20 µM | actives 2.2% (n = 330,000) | AID 463190;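 active = inhibition of at least 40%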;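 also: mutant grown at 25 °C; 0% = DMSO wells with yeast and 100% = wells holding no yeast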
XBP1 UPR activ: adaptive UPR (XBP1) activation; CHO-XBP1 luciferase reporter, IRE1-XBP1 UPR activation, luminescence; percent of tunicamycin response, DMSO as zero; actives 0.33% (n = 330,000); AID 463104; activation, % at 20 µM;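 active = versus positive control, 20 µM dose yields 30% or more activation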;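 also: 100% = tunicamycin at 10 µg/mL and 0% = DMSO only wells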
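Assay system: CHO-XBP1 luciferase reporter cells; Schedule: 6 h treatment, 37 °C; Detection: glow luminescence from Steady-Glo reagent; Benchmarks: high control tunicamycin 10 µg/mL final, low control DMSO vehicle only.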
TIM10 inh: TIM10 yeast growth inhibition; AID 463195; inhibition, % at 10 µM; actives 1.4% (n = 330,000); S. cerevisiae TIM10 strain growth, BacTiter-Glo luminescence, 24 h;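 active = inhibition of 40% or more at the single tested concentration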;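 also: wild-type TIM10 isogenic control strain grown at permissive 25 °C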
CHOP UPR activ: activators of apoptotic arm of unfolded protein response (CHOP); actives 0.34% (n = 330,000); CHO-CHOP luciferase reporter, UPR activation, luminescence; percent of tunicamycin response over DMSO baseline; activation, % at 10 µM;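 active = at 10 µM dose, activation of 40% or more, normalized to positive control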;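 also: 100% = tunicamycin at 10 µg/mL and 0% = DMSO alone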
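System: CHO-CHOP luciferase reporter cell line; amount: 500 cells/well; buffer or medium: F12 medium containing 10% fetal bovine serum; incubation: 6 h compound exposure at 37 °C after overnight seeding; measured by: luciferase luminescence after 10 min with Steady-Glo reagent; evaluation: % reporter activation, DMSO baseline versus tunicamycin full activation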
tim23-1 inh: inhibits growth of tim23-1 mutant yeast; S. cerevisiae tim23-1 growth, BacTiter-Glo luminescence, 24 h; inhibition, % at 20 µM; actives 1.3% (n = 330,000); AID 463212;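 active = growth inhibition of the mutant yeast at or above 50%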;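 also: temperature-sensitive mutant grown at 25 °C; plate controls were DMSO-treated mutant yeast for no effect and medium wells lacking yeast for full effect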
tim23-1 confirm: confirmation of tim23-1 mutant yeast growth inhibitors; S. cerevisiae tim23-1 growth, BacTiter-Glo luminescence, 24 h; actives 83% (n = 4,400); AID 463218; shares compounds with tim23-1 inh; inhibition, % at 20 µM;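 active = inhibition above about 39% in either of two replicate wells at 20 µM, limit read from the data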;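 also: temperature-sensitive tim23-1 mutant grown at 25 °C; 0% = DMSO wells with yeast and 100% = medium wells without yeast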
Numbers without * were called inactive; . = no result given. Most compounds without a hit are left out; they make up all but 3.9% or so of the library.

SMILES | tim10-1 inh | XBP1 UPR activ | TIM10 inh | CHOP UPR activ | tim23-1 inh | tim23-1 confirm
COc1ccc2nc(NCc3ccccc3)[nH]c2c1 | -1 | -2 | -2 | 2 | -7 | .
CC(=O)Oc1ccc(N2C(=O)c3cccc4c([N+](=O)[O-])ccc(c34)C2=O)cc1 | 29 | -8 | 39 | 29 | 67* | 57*
COc1ccc2cc3c(N)nn(C(=O)Cc4ccccc4OC)c3nc2c1 | 27 | 2 | 8 | -1 | 9 | .
CC(C)Oc1cc(O)c2c(=O)c(-c3ccc(O)cc3)coc2c1 | 37 | 6 | 22 | 8 | 57* | 61*
O=C(NCCCc1ccccc1)c1c(O)nc2sccn2c1=O | 36 | 0 | 31 | 0 | 70* | 54*
COc1cccc(Nc2nc(-c3sc(C)nc3C)cs2)c1 | 15 | 4 | 30 | 4 | 55* | 46*
CN(c1ccc(O)cc1)S(=O)(=O)c1ccc2ccccc2c1 | -13 | 1 | 2 | 5 | 51* | 45*
Brc1ccc(C2=Nc3cccc4cccc(c34)N2)o1 | 25 | 2 | 15 | 4 | 13 | .
C(=N\c1nccs1)/c1cccnc1 | 12 | 2 | -9 | -3 | 20 | .
Nn1c(SCC(=O)NCC2CCCO2)nnc1-c1ccco1 (centres undefined) | -17 | -1 | 6 | 2 | -7 | .
Cc1ccc(-c2csc3ncnc(N4CCN(C(=O)c5ccco5)CC4)c23)cc1 | 29 | 0 | 31 | 1 | 51* | 42*
O=C(c1ccccc1NS(=O)(=O)c1ccccc1[N+](=O)[O-])N1CCOCC1 | 7 | 1 | -5 | -1 | 0 | .
O=C(NOCc1ccccc1)c1coc(-c2ccccc2)n1 | -29 | 4 | -10 | 3 | 60* | 36
COc1cccc(CNc2ccc([N+](=O)[O-])cc2Cl)c1O | 36 | 1 | 13 | 3 | 58* | 65*
COc1ccc(OC)c(Nc2nc3ccc(C)cc3n3cnnc23)c1 | 14 | 16 | 5 | 3 | 16 | .
O=C(NCCc1c[nH]c2ccccc12)/C(=C\c1ccco1)NC(=O)c1ccco1 | 14 | -1 | 4 | -1 | 94* | 4
CCOc1ccccc1NC(=S)N1CCN(c2nc(-c3cccc(OC)c3)cs2)CC1 | 25 | 1 | 21 | 0 | 15 | .
COC(=O)C(C(C)C)N(Cc1cc(OC)cc(OC)c1)S(=O)(=O)CCl (centres undefined) | 19 | -2 | -10 | 1 | 42 | .
Cc1cc(C)cc(NC(=S)NCc2cccs2)c1 | 25 | -2 | 7 | 0 | 37 | .
O=C1N=C(N2CCCCC2)S/C1=C\c1ccccc1F | -4 | 0 | -2 | 8 | 20 | .
CC[n+]1c(C)sc2c3ccsc3ccc21 | 38 | -4 | 10 | -1 | 12 | .
NC(=S)N/N=C/c1ccccc1 | -6 | 0 | 3 | 1 | -4 | .
COc1cc(-c2cc(-c3nnco3)c3ccccc3n2)cc(OC)c1OC | 14 | 1 | 6 | 1 | 27 | .
Nc1nc2c(s1)CCc1c-2cnn1-c1ccccc1 | 21 | 1 | 30 | 5 | 62* | 61*
CCN1CCN(c2nc3sc4c(c3c(=O)n2-c2ccc(OC)cc2)CCCCC4)CC1 | 13 | 3 | 24 | 0 | 29 | .
SMILES | tim10-1 inh | XBP1 UPR activ | TIM10 inh | CHOP UPR activ | tim23-1 inh | tim23-1 confirm
COc1ccc(C2CC(=O)Oc3cc4c(cc32)OCO4)cc1 (centres undefined) | 14 | 0 | 6 | 1 | 61* | 49*
C/C(=N\Nc1nc(C)cc(-c2ccccc2)n1)c1ccc(O)cc1 | 30 | 2 | 26 | 4 | 50* | 49*
Cc1ccccc1C(=O)Oc1ccc(Sc2ccc(O)cc2)cc1 | 22 | 2 | 26 | 4 | 57* | -14
CN(C(=O)CSc1nnc(-c2ccccc2F)n1N)C1CCCCC1 | -1 | -5 | -39 | -1 | 0 | .
Cc1nn(-c2ccccc2)c(OC(=O)c2cccs2)c1S(=O)(=O)c1ccccc1 | 29 | -5 | 31 | 1 | 58* | 51*
COC(=O)Nc1ccc2c(c1)Nc1ccccc1CC2 | 32 | -1 | 6 | 4 | 66* | 42*

High-throughput results as filed in PubChem.
